Source: ChEMBL document CHEMBL3108709, “Diversity-oriented synthesis yields a new drug lead for treatment of chagas disease” (ACS Med Chem Lett, 2014)
Converted amounts (≈) assume the structure as drawn. The source made the active and inactive calls. The calls are words filed in the database; no cut-off is given here.

Legend:
[1] = tested on: Trypanosoma cruzi; test: Antitrypanosomal activity against Trypanosoma cruzi Tulahuen infected in mouse NIH/3T3 cells assessed as multimode parasite growth inhibition after 4 days by beta-galactosidase reporter gene assay; type: functional, organism-based; details: NIH3T3, 96 h
How it was run: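 Recombinant Tulahuen T. cruzi stably expressing a beta-galactosidase reporter, cocultured with mouse NIH/3T3 fibroblast host cells. Compounds added to host cells before infection with parasites; growth inhibition read by reporter; IC50 in nM.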

[2] = Solubility of the compound in phosphate buffer saline; type: physicochemical
[3] = tested on: Trypanosoma cruzi; test: Trypanocidal activity against Trypanosoma cruzi CA-I/72 infected in BESM cells assessed as parasite re-emergence at 40 nM measured over 29 days of drug treatment; type: functional, organism-based
How it was run: (§1)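 T. cruzi-infected bovine embryo skeletal muscle (BESM) cells treated with varying compound concentrations for 20 or 29 days, compound refreshed every other day, then followed up to 36 days post-treatment. Trypomastigote emergence into medium checked visually daily through treatment and post-treatment phases; no re-emergence taken as trypanocidal, delayed emergence as trypanostatic.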

[4] = tested on: Trypanosoma cruzi; test: Antitrypanosomal activity against amastigote stage of Trypanosoma cruzi Tulahuen infected in rat L6 cells assessed as parasite growth inhibition after 96 hrs by beta-galactosidase reporter gene assay; type: functional, organism-based; details: L6, 96 h
[5] = Metabolic stability in mouse microsomes assessed as compound remaining at 1 uM after 1 hr; type: ADME, Microsome; details: read-out: Stability
How it was run: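 Mouse liver microsomes incubated 1 h with compound at 1 μM; result expressed as percent of compound remaining.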

[6] = tested on: Trypanosoma cruzi; test: Trypanocidal activity against Trypanosoma cruzi CA-I/72 infected in BESM cells assessed as parasite re-emergence at 40 nM treated for 29 days measured after 36 days; type: functional, organism-based; how it was run: as §1
[7] = Plasma protein binding in human; type: ADME, cell-free; details: read-out: PPB (converted)
[8] = Fraction unbound in human plasma; type: ADME, cell-free
[9] = tested on: Trypanosoma cruzi; test: Trypanocidal activity against Trypanosoma cruzi CA-I/72 infected in BESM cells assessed as parasite re-emergence at 740 nM measured over 20 days of drug treatment; type: functional, organism-based; how it was run: as §1
[10] = tested on: Trypanosoma cruzi; test: Trypanocidal activity against Trypanosoma cruzi CA-I/72 infected in BESM cells assessed as parasite re-emergence at 250 nM treated for 20 days measured after 4 days; type: functional, organism-based; how it was run: as §1
[11] = tested on: Trypanosoma cruzi; test: Trypanocidal activity against Trypanosoma cruzi CA-I/72 infected in BESM cells assessed as parasite re-emergence at 740 nM treated for 20 days measured after 37 days; type: functional, organism-based; how it was run: as §1
[12] = tested on: Trypanosoma cruzi; test: Trypanocidal activity against Trypanosoma cruzi CA-I/72 infected in BESM cells assessed as parasite re-emergence at 250 nM measured over 20 days of drug treatment; type: functional, organism-based; how it was run: as §1

## C[C@H]1CN([C@@H](C)CO)C(=O)c2cccc(NC(=O)c3ccncc3)c2O[C@@H]1CN(C)Cc1cccc(Cl)c1Cl
[1]
  IC50: 25 nM

## C[C@H]1CN([C@@H](C)CO)C(=O)c2cccc(NC(=O)c3ccncc3)c2O[C@@H]1CN(C)Cc1ccc(Cl)cc1
[1]
  IC50: 1 nM

## COc1ccc(CN(C)C[C@H]2Oc3c(NC(=O)c4ccncc4)cccc3C(=O)N([C@@H](C)CO)C[C@@H]2C)cc1
[1]
  IC50: 127 nM

## C[C@H]1CN([C@@H](C)CO)C(=O)c2cccc(NC(=O)c3ccncc3)c2O[C@@H]1CN(C)Cc1ccc(F)c(F)c1
[1]
  IC50: 50 nM

## C[C@@H]1CN([C@@H](C)CO)C(=O)c2cccc(NC(=O)c3ccncc3)c2O[C@H]1CN(C)Cc1ccc(Oc2ccccc2)cc1
[2]
  solubility: 1 µM (≈ 0.595 µg/mL)
[3]
  Activity: Active
[4]
  IC50: 24 nM
[5]
  remaining at 1 h, 1 µM: 2%
[1]
  IC50: 1 nM
[6]
  Activity: Active
[7]
  fraction unbound: 0.01

## C[C@H]1CN([C@@H](C)CO)C(=O)c2cccc(NC(=O)c3ccncc3)c2O[C@@H]1CN(C)Cc1cccc(Cl)c1
[1]
  IC50: 15 nM

## C[C@@H]1CN([C@H](C)CO)C(=O)c2cccc(NC(=O)c3ccncc3)c2O[C@@H]1CN(C)Cc1ccc(Oc2ccccc2)cc1
[2]
  solubility: 86 µM (≈ 51.1 µg/mL)
[4]
  IC50: 1200 nM
[5]
  remaining at 1 h, 1 µM: < 1%
[1]
  IC50: 260 nM
[7]
  fraction unbound: 0.05
[8]
  fraction unbound: 0.05

## C[C@H]1CN([C@@H](C)CO)C(=O)c2cccc(NC(=O)c3ccncc3)c2O[C@@H]1CN(C)Cc1ccc(Cl)c(F)c1
[1]
  IC50: 1 nM

## C[C@H]1CN([C@@H](C)CO)C(=O)c2cccc(NC(=O)c3ccncc3)c2O[C@@H]1CN(C)Cc1ccc(Cl)cc1Cl
[1]
  IC50: 27 nM

## C[C@H]1CN([C@@H](C)CO)C(=O)c2cccc(NC(=O)c3ccncc3)c2O[C@@H]1CN(C)Cc1ccc(C(F)(F)F)cc1
[4]
  IC50: 422 nM
[1]
  IC50: 13 nM

## C[C@H](CO)N1C[C@H](C)[C@@H](CN(C)Cc2ccc(Oc3ccccc3)cc2)Oc2c(NC(=O)c3ccncc3)cccc2C1=O
[2]
  solubility: 2 µM (≈ 1.19 µg/mL)
[4]
  IC50: 31 nM
[5]
  remaining at 1 h, 1 µM: 70%
[1]
  IC50: 2 nM
[7]
  fraction unbound: 0.01

## C[C@H]1CN([C@@H](C)CO)C(=O)c2cccc(NC(=O)c3ccncc3)c2O[C@@H]1CN(C)Cc1cccc(C(F)(F)F)c1
[1]
  IC50: 1 nM

## Cc1ccccc1CN(C)C[C@H]1Oc2c(NC(=O)c3ccncc3)cccc2C(=O)N([C@@H](C)CO)C[C@@H]1C
[1]
  IC50: 56 nM

## C[C@@H]1CN([C@@H](C)CO)C(=O)c2cccc(NC(=O)c3ccncc3)c2O[C@@H]1CN(C)Cc1ccc(Oc2ccccc2)cc1
[2]
  solubility: 87 µM (≈ 51.7 µg/mL)
[4]
  IC50: 670 nM
[5]
  remaining at 1 h, 1 µM: < 1%
[1]
  IC50: 450 nM
[7]
  fraction unbound: 0.05
[8]
  fraction unbound: 0.05

## C[C@H]1CN([C@@H](C)CO)C(=O)c2cccc(NC(=O)c3ccncc3)c2O[C@@H]1CN(C)Cc1ccc(Oc2ccccc2)cc1
[9]
  Activity: Active
[10]
  Activity: inactive
[2]
  solubility: 1 µM (≈ 0.595 µg/mL)
[3]
  Activity: Active
[4]
  IC50: 16 nM
[5]
  remaining at 1 h, 1 µM: 77%
[11]
  Activity: Active
[1]
  IC50: 1 nM
[6]
  Activity: Active
[7]
  fraction unbound: 0.01
[12]
  Activity: inactive

## C[C@H]1CN([C@@H](C)CO)C(=O)c2cccc(NC(=O)c3ccncc3)c2O[C@@H]1CN(C)Cc1cc(Cl)ccc1Cl
[1]
  IC50: 57 nM

## CC(C)N1C[C@H](C)[C@@H](CN(C)Cc2ccc(Oc3ccccc3)cc2)Oc2c(NC(=O)c3ccccc3)cccc2C1=O
[1]
  IC50: 500 nM

## CC(C)N1C[C@H](C)[C@@H](CN(C)Cc2ccc(Oc3ccccc3)cc2)Oc2c(NC(=O)c3ccccn3)cccc2C1=O
[1]
  IC50: 344 nM

## C[C@H]1CN([C@@H](C)CO)C(=O)c2cccc(NC(=O)c3ccncc3)c2O[C@@H]1CN(C)Cc1ccccc1
[2]
  solubility: 100 µM (≈ 50.3 µg/mL)
[1]
  IC50: 12 nM

## CC(C)N1C[C@H](C)[C@@H](CN(C)Cc2ccccc2Cl)Oc2c(NC(=O)c3ccncc3)cccc2C1=O
[1]
  IC50: 45 nM

## C[C@H]1CN([C@@H](C)CO)C(=O)c2cccc(NC(=O)c3ccncc3)c2O[C@@H]1CN(C)Cc1ccc(-c2ccccc2)cc1
[1]
  IC50: 10 nM
